ChEMBL document CHEMBL1121809, “Cyclic guanidines. 14. Imidazo[1,2-a]thienopyrimidin-2-one derivatives as blood platelet aggregation inhibitors” (J Med Chem, 1981)

Columns and labels:
[1] = tested on: Rattus norvegicus; experiment: (§1) Ex vivo inhibition of collagen-induced blood platelet aggregation in rat was measured 2 hr after oral administration of 50 mg/kg; format: functional; set-up: scale not given here
How it was run: (§2)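 Overnight-fasted rats were dosed orally at (50 mg/10 mL)/kg in 0.5% Tween 80; controls got vehicle at 10 mL/kg. PRP was made from carotid citrated blood 2 h later under pentobarbital. Collagen suspension (absorbance 0.270 at 420 nm) drove aggregation at 30 °C, 1100 rpm. Read-out was the initial maximal rate of absorbance fall (ΔA/min). Inhibition percent is versus controls; 5–7 rats, mean ± SD.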

[2] = tested on: Rattus norvegicus; experiment: Ex vivo inhibition of collagen-induced blood platelet aggregation in rat was measured 2 hr after administration of vehical alone; format: functional; how it was run: as §2
[3] = species: Rattus norvegicus; experiment: In vitro inhibition of ADP-induced blood platelet aggregation; format: functional
How it was run: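 Rat carotid citrated blood was spun at 230g for 7 min to give PRP, adjusted with PPP to about 5 × 10⁵ platelets/μL. Compound in saline or MeOH was added before 10 μM ADP in Tris-HCl/NaCl pH 7.4 with CaCl₂. Aggregation was read at 30 °C, 1100 rpm, as maximal ΔA. EC50 is the concentration giving 50% inhibition.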

[4] = species: Rattus norvegicus; experiment: In vitro inhibition of collagen-induced blood platelet aggregation; format: functional
How it was run: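 Rat PRP (about 5 × 10⁵ platelets/μL) was preincubated with compound added in saline or MeOH. Aggregation was started with bovine tendon collagen suspension in Tris buffer (absorbance 0.270 at 420 nm; lag 2–3 min). Read at 30 °C, 1100 rpm, as initial maximal rate ΔA/min. EC50 is the concentration giving 50% inhibition.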

[5] = tested on: Rattus norvegicus; experiment: as §1; format: functional; how it was run: as §2
[6] = species: Rattus norvegicus; experiment: Inhibition of collagen-induced blood platelet aggregation in rat after 24 hr; format: functional
How it was run: (§3)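 Fasted rats received one oral 50 mg/kg dose in 0.5% Tween 80, and PRP was prepared 3, 6 or 24 h later; vehicle controls were bled at 3 h. Collagen-induced aggregation was read as initial maximal rate ΔA/min at 30 °C. Percent inhibition is versus controls; 5–7 animals, mean ± SD.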

[7] = species: Rattus norvegicus; experiment: Inhibition of collagen-induced blood platelet aggregation in rat after 6 hrs; format: functional; how it was run: as §3
[8] = species: Rattus norvegicus; experiment: Inhibition of collagen-induced blood platelet aggregation in rat after 3 hrs; format: functional; how it was run: as §3
[9] = tested on: Rattus norvegicus; experiment: Effect on heart rate in rat after an oral dose at 50 mg/kg (1h after dose); format: functional
How it was run: (§4)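 Male Wistar-Imamichi rats, 250 g, were given the compound orally at (50 mg/7.5 mL)/kg as a suspension in 0.5% CMC or 0.5% Tween 80. Systolic pressure and heart rate were taken by tail-cuff after prewarming at 55–60 °C for 3 min, before dosing and at set times after. Five rats per group, mean ± SD. Pressure is reported as decrease and heart rate as percent change.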

[10] = tested on: Rattus norvegicus; experiment: Effect on heart rate in rat after an oral dose at 50 mg/kg (4h after dose); format: functional; how it was run: as §4
[11] = tested on: Rattus norvegicus; experiment: Effect of compound on heart rate in rat after an oral dose at 50 mg/kg; format: functional; how it was run: as §4
[12] = tested on: Rattus norvegicus; experiment: Effect on systolic blood pressure in rat after an oral dose at 50 mg/kg; format: functional, Artery; how it was run: as §4
[13] = tested on: Rattus norvegicus; experiment: Effect on systolic blood pressure in rat after an oral dose at 50 mg/kg (5h after dose); format: functional, Artery; how it was run: as §4
[14] = tested on: Rattus norvegicus; experiment: Effect on heart rate in rat after an oral dose at 50 mg/kg (3h after dose); format: functional; how it was run: as §4
[15] = tested on: Rattus norvegicus; experiment: Effect on systolic blood pressure in rat after an oral dose at 50 mg/kg (1h after dose); format: functional, Artery; how it was run: as §4
[16] = tested on: Rattus norvegicus; experiment: Effect on systolic blood pressure in rat after an oral dose at 50 mg/kg (3h after dose); format: functional, Artery; how it was run: as §4
[17] = species: Rattus norvegicus; experiment: Inhibition of ADP-induced blood platelet aggregation in rat after 3 hr; format: functional
How it was run: (§5)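 This is an ex vivo time course after a single oral 50 mg/kg dose in 0.5% Tween 80 to fasted rats, with PRP made at 3, 6 or 24 h; controls got vehicle 3 h before blood collection. ADP (10 μM) aggregation was read as extent ΔA at 30 °C. Percent inhibition is versus controls; 5–7 animals, mean ± SD.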

[18] = species: Rattus norvegicus; experiment: Inhibition of ADP-induced blood platelet aggregation in rat after 24 hr; format: functional; how it was run: as §5
[19] = species: Rattus norvegicus; experiment: Inhibition of ADP-induced blood platelet aggregation in rat after 6 hr; format: functional; how it was run: as §5

What does the source list for `Cl.O=C1CN2Cc3c(sc4c3CCC(O)C4)N=C2N1` (stereo not drawn)?
Delta A/min [1]: 2000; Delta A/min [2]: 0.117; EC50 [3]: 2 µM; EC50 [4]: 0.1 µM

Which “Delta A/min” value [1] does the source give for `Cl.O=C1CN2Cc3c(sc4c3CCOC4)N=C2N1` here?
Its value is 113000.

And the Delta A/min [2]?
The Delta A/min was 0.171.

And the EC50 [3]?
Its EC50 is 1.3 µM.

And the EC50 [4]?
The EC50 was 0.2 µM.

Which Delta A/min [1] does the source give for `Cc1scc2c1CN1CC(=O)NC1=N2.Cl` here?
The Delta A/min was 0.198 ΔA/min.

What about the Delta A/min [2] of the same compound?
The Delta A/min was 0.29.

What about the EC50 [3] of the same compound?
The EC50 was 17 µM.

And the EC50 [4]?
Its EC50 is 3.5 µM.

How did the Delta A/min [5] turn out when `Cc1sc2c(c1Cl)CN1CC(=O)NC1=N2.Cl` was run?
Its Delta A/min is 0.28 ΔA/min.

And the EC50 [3]?
Its EC50 is 36 µM.

And the EC50 [4]?
Its EC50 is 17 µM.

With `Cc1sc2c(c1Cl)CN1C(=N2)NC(=O)C1C` (stereo not drawn) as the compound, how does the EC50 [3] read?
Its EC50 is 150 µM.

What about the EC50 [4] of the same compound?
The EC50 was 0.9 µM.

Which results are given for `CC1CCc2c(sc3c2CN2C(=N3)NC(=O)C2C)C1.Cl` (stereo not drawn)?
Delta A/min [1]: 152000; Delta A/min [2]: 0.207; EC50 [3]: 32 µM; EC50 [4]: 0.2 µM

`Cl.Cl.O=C1CN2Cc3c(sc4c3CCN(Cc3ccccc3)C4)N=C2N1` was tested. Which “Delta A/min” value [1] did it give?
The value was 121000.

And the Delta A/min [2]?
The Delta A/min was 0.186.

And the EC50 [3]?
Its EC50 is 13.5 µM.

What about the EC50 [4] of the same compound?
Its EC50 is 29 µM.

What does the source list for `CCOC(=O)N1CCc2c(sc3c2CN2CC(=O)NC2=N3)C1.Cl`?
Delta A/min [1]: 115000; Delta A/min [2]: 0.171; Delta A/min [6]: 30000; Delta A/min [7]: 0.072; Delta A/min [8]: 120000; EC50 [3]: 1.2 µM; EC50 [4]: 0.12 µM

With `Cl.O=C1CN2Cc3c(-c4ccccc4)csc3NC2=N1` as the compound, how does the Delta A/min [5] read?
Its Delta A/min is 0.198 ΔA/min.

And the EC50 [3]?
The EC50 was 120 µM.

And the EC50 [4]?
The EC50 was 20 µM.

For `Cc1csc2c1CN1CC(=O)NC1=N2.Cl`, which Delta A/min [5] is on record?
Its Delta A/min is 0.188 ΔA/min.

What about the EC50 [3] of the same compound?
The EC50 was 19 µM.

And the EC50 [4]?
Its EC50 is 15 µM.

What does the source list for `CCCCCc1sc2c(c1C)CN1CC(=O)NC1=N2.Cl`?
Delta A/min [5]: 0.002 ΔA/min; EC50 [3]: 2 µM; EC50 [4]: 0.19 µM

With `CN(C(=O)CCCOc1ccc2[nH]c(=O)ccc2c1)C1CCCCC1` [CILOSTAMIDE] as the compound, how does the “Change in heart rate” value [9] read?
The value was 22%.

And the “Change in heart rate” value [10]?
Its value is 21%.

And the “Change in heart rate” value [11]?
The value was 26%.

And the Initial blood pressure [12]?
Its Initial blood pressure is 125 mmHg.

And the EC50 [3]?
The EC50 was 12 µM.

And the “Decrease in blood pressure” value [13]?
Its value is -1.

What about the “Change in heart rate” value [14] of the same compound?
The value was 20%.

And the EC50 [4]?
The EC50 was 1.2 µM.

What about the “Decrease in blood pressure” value [15] of the same compound?
Its value is 1.

What about the Decrease in blood pressure [16] of the same compound?
Its Decrease in blood pressure is -1.

What does the source list for `Cl.O=C1CN2Cc3c(sc4c3CCSC4)N=C2N1`?
Delta A/min [1]: 0; Delta A/min [2]: 0.178; EC50 [3]: 2 µM; EC50 [4]: 0.54 µM

`CC1CCCc2c1sc1c2CN2CC(=O)N=C2N1.Cl` (stereo not drawn) was tested. Which Delta A/min [17] did it give?
Its Delta A/min is 0.053.

And the Delta A/min [18]?
Its Delta A/min is 0.118.

What about the Delta A/min [6] of the same compound?
The Delta A/min was 0.116.

And the Delta A/min [7]?
Its Delta A/min is 0.036.

And the “Delta A/min” value [5]?
Its value is 0.

What about the Delta A/min [8] of the same compound?
The Delta A/min was 0.

What about the EC50 [3] of the same compound?
The EC50 was 0.53 µM.

What about the Delta A/min [19] of the same compound?
Its Delta A/min is 0.079.

And the EC50 [4]?
Its EC50 is 0.18 µM.

With `CCCc1sc2c(c1C)CN1CC(=O)NC1=N2.Cl` as the compound, how does the Delta A/min [17] read?
The Delta A/min was 0.128.

And the Delta A/min [6]?
The Delta A/min was 0.242.

What about the Delta A/min [7] of the same compound?
The Delta A/min was 0.213.

What about the Delta A/min [5] of the same compound?
Its Delta A/min is 0.09 ΔA/min.

What about the Delta A/min [8] of the same compound?
Its Delta A/min is 0.09.

What about the EC50 [3] of the same compound?
The EC50 was 0.58 µM.

What about the Delta A/min [19] of the same compound?
The Delta A/min was 0.154.

What about the EC50 [4] of the same compound?
Its EC50 is 0.08 µM.

Which results are given for `Cl.O=C1CN2Cc3c(sc4c3CCC(OCc3ccccc3)C4)N=C2N1` (stereo not drawn)?
Delta A/min [1]: 42000; Delta A/min [2]: 0.117; EC50 [3]: 4.2 µM; EC50 [4]: 2.2 µM

With `Cl.O=C1CN2Cc3c(sc4c3CCc3ccccc3-4)N=C2N1` as the compound, how does the Delta A/min [1] read?
Its Delta A/min is 0.191 ΔA/min.

What about the Delta A/min [2] of the same compound?
The Delta A/min was 0.207.

What about the EC50 [3] of the same compound?
The EC50 was 19 µM.

And the EC50 [4]?
Its EC50 is 0.9 µM.

Which results are given for `Cl.O=C1CN2Cc3sccc3N=C2N1`?
Delta A/min [1]: 0.256 ΔA/min; Delta A/min [2]: 0.308; EC50 [3]: > 250 µM; EC50 [4]: 10 µM

Which results are given for `Cc1cc2c(s1)N=C1NC(=O)C(C)N1C2` (stereo not drawn)?
EC50 [3]: 230 µM; EC50 [4]: 10 µM

Which results are given for `CN1C(=O)CN2Cc3c(sc4c3CCCC4)N=C21`?
EC50 [3]: > 250 µM; EC50 [4]: > 250 µM
